CHRM1 agonist: human M1 muscarinic receptor agonism. AID 588814. activation, % at 3 µM. 360,000 tested, 0.33% active. CHO-K1 hM1, Fluo-8 calcium fluorescence, agonist mode; 0% DMSO, 100% acetylcholine EC100;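 active = activation above the run's mean compound activation plus 3 SD, cut at about 16% in these data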;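 also: peak over basal fluorescence ratio within a 140 s kinetic read after compound addition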
CHRM1 antagonist: antagonists of human M1 muscarinic receptor | P11229 | CHO-K1 hM1, Fluo-8 calcium fluorescence, ACh EC80 antagonist | inhibition, % at 3 µM | 360,000 tested, 1.3% active;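 active = percent inhibition above its own plate's cutoff, namely the mean of that plate's compound wells plus 3 SD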;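 also: peak over basal fluorescence ratio during 140 s after agonist addition; 0% = ACh EC80 plus DMSO and 100% = DMSO alone without agonist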
TAAR1 antagonist: human TAAR1 antagonism | 360,000 tested, 1.5% active | CHO RD-HGA16 TAAR1, Fluo-8 calcium fluorescence, antagonist | inhibition, % at 3 µM | Q96RJ0 | AID 624466;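 active = inhibition above a per-plate cutoff, the mean inhibition of test compounds on that plate plus 3 SD, cut at about 49% in these data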;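 also: 0% = DMSO plus EC80 beta-PEA response and 100% = DMSO alone without agonist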
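Assay system: CHO-derived RD-HGA16 cells stably expressing human TAAR1 plus Gα16. Timing: 140 s kinetic read after compound, 140 s after agonist. Technique: kinetic Fluo-8 calcium fluorescence measurement. Measure: % inhibition of agonist calcium response.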
CHRM1 PAM: human CHRM1 positive allosteric modulation | P11229 | CHO-K1 hM1, Fluo-8 calcium fluorescence, ACh EC20; 0% = ACh EC20, 100% = maximal ACh | activation, % at 3 µM | 360,000 tested, 0.088% active; in the data active = activation above about 19%, passing the limit was not always enough
TAAR1 agonist: agonists of human TAAR1; Q96RJ0; CHO RD-HGA16 TAAR1, Fluo-8 calcium fluorescence; vehicle wells 0%, saturating PEA agonist 100%; activation, % at 3 µM; 360,000 tested, 0.99% active; AID 624467;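 active = activation above the mean activation of all test compounds in the run plus 3 SD, cut at about 38% in these data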
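Benchmarks: low control DMSO, high control PEA (EC100); System: CHO RD-HGA16 cells carrying human TAAR1 plus Gα16; Detection: Fluo-8 fluorescence, 5 s baseline then 140 s kinetic read; Schedule: 17-24 h plating, Fluo-8 75 min 37 °C, 30 min RT; Read-out basis: % activation from peak over basal fluorescence ratio, DMSO-to-PEA scaled.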
m5-HT2A agonist: agonists of mouse serotonin 5-HT2A receptor (HTR2A) | P35363 | CHO-K1 mHTR2A beta-arrestin complementation, luminescence; percent of 30 µM serotonin response | activation, % at 7.6 µM | 360,000 tested, 0.66% active | AID 624169;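 active = activation above a run cutoff, the mean activation of all tested compounds plus 3 SD, cut at about 14% in these data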;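 also: 0% = plate median of compound wells and 100% = 30 µM serotonin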
Target sequence (P35363 whole entry, looked up): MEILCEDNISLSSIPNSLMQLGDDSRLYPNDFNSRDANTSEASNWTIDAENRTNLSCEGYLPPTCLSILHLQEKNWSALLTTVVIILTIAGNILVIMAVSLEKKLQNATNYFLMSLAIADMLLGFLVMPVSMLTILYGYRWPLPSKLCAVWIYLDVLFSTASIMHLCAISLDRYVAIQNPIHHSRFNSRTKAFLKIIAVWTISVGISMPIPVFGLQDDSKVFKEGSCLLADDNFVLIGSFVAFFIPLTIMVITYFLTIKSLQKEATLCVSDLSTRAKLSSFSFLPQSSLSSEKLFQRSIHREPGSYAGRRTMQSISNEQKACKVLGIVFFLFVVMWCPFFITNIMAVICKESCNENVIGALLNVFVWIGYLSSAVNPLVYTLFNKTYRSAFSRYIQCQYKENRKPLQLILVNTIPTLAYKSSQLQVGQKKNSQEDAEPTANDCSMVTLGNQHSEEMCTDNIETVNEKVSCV
TAAR1 ag conf: human TAAR1 agonism, confirmed; shares compounds with TAAR1 agonist; 2,400 tested, 82% active; CHO RD-HGA16 TAAR1, Fluo-8 calcium fluorescence; scaled: DMSO 0%, maximal phenethylamine 100%; AID 651783; activation, % at 3 µM;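 active = activation above a cutoff set at the run's mean compound activation plus 3 SD, cut at about 39% in these data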
Ga16 nonsel ag: nonselective agonist in parental cells, TAAR1 agonist counter-screen; shares compounds with TAAR1 agonist; CHO-Ga16 parental, Fluo-8 calcium fluorescence; normalized to maximal ATP response, DMSO zero; activation, % at 3 µM; 2,400 tested, 50% active; AID 651787;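 active = activation above the run cutoff, the mean activation over all tested wells plus 3 SD, cut at about 12% in these data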;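 also: 0% = DMSO wells and 100% = maximal ATP response on the peak over basal ratio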
TAAR1 desensitize: TAAR1 response desensitization, agonist counter-screen; shares compounds with TAAR1 agonist; CHO RD-HGA16 hTAAR1, Fluo-8 calcium, beta-PEA response inhibition; inhibition, % at 3 µM; 2,400 tested, 46% active; AID 651951;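 active = inhibition above the run cutoff, the mean inhibition of all test compounds plus 3 SD, cut at about 49% in these data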;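 also: beta-PEA stimulus applied at its EC80; loss of beta-PEA calcium signal after compound pretreatment read as receptor desensitization; 0% = DMSO with beta-PEA at EC80 and 100% = DMSO alone without agonist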
Ga16 antag count: counter-screen for TAAR1 agonists: nonselective Ga16 antagonists; shares compounds with TAAR1 agonist; CHO-Ga16 ATP-induced calcium, Fluo-8 fluorescence; inhibition, % at 3 µM; 2,400 tested, 39% active;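 active = inhibition above the plate's mean compound inhibition plus 3 SD, computed per plate, cut at about 22% in these data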;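 also: 0% = EC80 ATP with DMSO and 100% = DMSO wells without ATP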
* hit, by the source's call; / = no result shown. This is a sample that favours compounds with a hit; in the whole collection about 3.9% have one here.

SMILES	CHRM1 agonist	CHRM1 antagonist	TAAR1 antagonist	CHRM1 PAM	TAAR1 agonist	m5-HT2A agonist	TAAR1 ag conf	Ga16 nonsel ag	TAAR1 desensitize	Ga16 antag count
O=c1[nH]oc2c1CCNC2	-1	-35	-8	3	1	5	/	/	/	/
CC(=NCCC1=CCCCC1)c1c(O)[nH]c(=O)[nH]c1=O	-4	3	2	3	11	0	/	/	/	/
O=P1(NCCCl)OCCC(OO)N1CCCl (configuration not stated)	/	/	-24	/	4	5	/	/	/	/
COc1cccc(CNCCc2cccc(F)c2)c1OC	-6	-11	-10	7	66*	2	77*	1	44	9
CCOC(=O)C1(CCc2ccccc2)CCN(Cc2csc(C(C)=O)c2)CC1	-13	-5	0	-9	4	-2	/	/	/	/
CN1CC(C(=O)c2ccc(Cl)cc2)C(c2ccccc2F)C1 (configuration not stated)	-15	8	-8	-18	45*	1	74*	5	34	13
O=C1NC(=O)N(c2ccccc2)C(=O)/C1=C/C=C/c1ccco1	2	-24	40	14	57*	-2	30	13*	22	2
Cc1ccc(N2C(=O)NC(=O)/C(=C\C=C\c3ccco3)C2=O)cc1C	4	0	35	-1	54*	2	76*	48*	69*	29*
O=C(NCCN1CCC2(CC1)C(=O)NCN2c1ccccc1)c1ccc2ccccc2c1	/	/	105*	/	112*	/	91*	66*	107*	101*
COc1ccc(-n2c(O)c(C=NCCN(C)C)c(=O)[nH]c2=O)cc1	-1	-6	-32	2	5	-2	/	/	/	/
COc1ccc(C(=O)CN2CCCCC2)cc1	-6	-1	-3	6	8	-4	/	/	/	/
N[C@H](CO)Cc1ccccc1	-2	-11	14	-2	52*	0	74*	1	37	9
COc1cc(/C=C/[N+](=O)[O-])ccc1OC(=O)c1cccnc1	0	-15	24	12	56*	-2	87*	62*	67*	60*
CC1(C)OC(c2ccccc2)=C/C(=C/C=C2C(=O)NC(=O)NC2=O)O1	17*	10	70*	-4	98*	2	10	21*	31	33*
CC1(C)CSC(=NCc2ccccc2)N1	12	16	88*	-16	132*	-5	111*	81*	95*	68*
COc1cc(C2c3cc4c(cc3CC3COC(=O)C32)OCO4)cc(OC)c1OC (configuration not stated)	3	-15	-12	12	0	1	/	/	/	/
O=C1NC(=O)C(=Cc2ccc(-c3ccc(F)cc3O)o2)C(=O)N1	38*	47*	85*	0	105*	1	109*	61*	88*	68*
CN1CCN(C(=O)COc2ccc(Oc3ccccc3)cc2)CC1	-15	-2	13	8	7	-3	/	/	/	/
O=C1CC(N2CCC(n3c(=O)[nH]c4ccccc43)CC2)C(=O)N1c1ccc(F)cc1 (configuration not stated)	1	0	39	-9	35	1	/	/	/	/
O=c1[nH]c(=S)[nH]c(O)c1C(c1ccccn1)c1c(O)[nH]c(=S)[nH]c1=O	-4	-13	-17	11	1	-2	/	/	/	/
O=C(NCCN1CCC2(CC1)C(=O)NCN2c1ccccc1)c1ccc(Cl)cc1	/	/	105*	/	108*	/	92*	72*	106*	100*
CNc1ccc2oc(C[C@H]3O[C@@]4(CC[C@H]3C)O[C@H]([C@H](C)C(=O)c3ccc[nH]3)[C@H](C)C[C@H]4C)nc2c1C(=O)O	105*	94*	106*	-21	198*	-6	184*	146*	107*	101*
Cc1ccc(C(=O)C2CN(C)CC2C(=O)c2ccc(C)cc2)cc1 (configuration not stated)	-2	13	-10	-7	2	-2	/	/	/	/
CNC(C)Cc1ccccc1 (configuration not stated)	-1	-2	66*	-2	63*	0	94*	19*	83*	9
Cc1cccn2c(=O)c3c(nc12)N1CCc2ccccc2C1C1(C3)C(=O)NC(=O)N(C)C1=O (configuration not stated)	1	14	43	-6	22	2	/	/	/	/
SMILES	CHRM1 agonist	CHRM1 antagonist	TAAR1 antagonist	CHRM1 PAM	TAAR1 agonist	m5-HT2A agonist	TAAR1 ag conf	Ga16 nonsel ag	TAAR1 desensitize	Ga16 antag count
CSc1ccc(CN2CCN(Cc3ccccc3Cl)CC2)cc1	-5	5	5	-5	6	-2	/	/	/	/
COc1cccc(C)c1NC1=NCCO1	-4	-15	61*	6	87*	-3	92*	1	87*	-3
C[N+]1(C)C2CCC1CC(OC(=O)c1c[nH]c3ccccc13)C2 (configuration not stated)	-8	-26	-8	-7	0	-5	/	/	/	/
COc1ccc(CCNCc2ccncc2)cc1	-4	-11	0	7	46*	5	67*	3	28	5
COc1ccccc1CCNCc1ccc(OC)c(OC)c1OC	-5	-13	55*	8	62*	11	85*	3	74*	0
COc1ccc(OCC#CCN2CCC(C)CC2)cc1	-10	4	13	-14	6	0	/	/	/	/
O=C(c1cccc(C(F)(F)F)c1)C1CCCN(Cc2ncc[nH]2)C1 (configuration not stated)	-13	17	9	-29	1	1	/	/	/	/
CN1CC(C(=O)c2ccccc2)C(c2ccccc2)C1 (configuration not stated)	-7	-12	-31	4	55*	-13	76*	3	28	7
CCCCN1C(=O)NC(=O)C2(Cc3c(nc4c(C)cccn4c3=O)N3CCc4ccccc4C32)C1=O (configuration not stated)	3	-14	38	8	57*	-2	72*	28*	49*	27*
O=C(NCCN1CCC2(CC1)C(=O)NCN2c1ccccc1)c1ccc(F)cc1	/	/	100*	/	98*	/	63*	50*	95*	79*
O=c1[nH]c(=O)n(-c2ccccc2F)c(O)c1C=NCCC1=CCCCC1	-9	-9	-7	11	0	6	/	/	/	/
c1ccc2c(NC3=NCCS3)cccc2c1	-5	3	-1	-3	43*	8	82*	15*	47	5
Cc1ccc(CNCCc2ccc(F)cc2)s1	-5	-11	-17	5	29	-1	/	/	/	/
